Experimental data from different studies.
Lines come from different studies, so protocols differ.
Target: Ephrin type-A receptor 2 (EPHA2, Homo sapiens, UniProt P29317)
Residues used in one study (P29317 613-875, limits assumed): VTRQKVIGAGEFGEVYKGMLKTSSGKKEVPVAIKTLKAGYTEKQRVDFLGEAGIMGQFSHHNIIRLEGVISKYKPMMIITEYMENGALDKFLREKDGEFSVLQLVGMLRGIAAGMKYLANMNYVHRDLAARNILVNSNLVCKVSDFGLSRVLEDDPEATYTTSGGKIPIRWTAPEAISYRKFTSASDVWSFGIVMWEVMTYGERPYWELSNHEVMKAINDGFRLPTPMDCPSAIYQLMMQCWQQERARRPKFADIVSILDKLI

CS(=O)(=O)Nc1cccc(-c2csc(NC(=O)CSc3nc4nccnc4c(=O)n3CCc3ccccc3)n2)c1 has an inhibition of 9% (enzyme activity; inhibitor; 10 µM).
The remaining activity of Cc1sc(C(=O)NC2COC2)cc1-n1cc(NC(=O)Nc2c(F)cccc2Cl)cn1 is reported as 102% (enzyme activity; inhibitor; 10 µM).
With O=C(Nc1cnc(Oc2ccc(F)cc2)nc1)N1CCc2ncccc2[C@@H]1c1ccc(F)cc1 the remaining binding was 99% (cell-free assay; competition with immobilised ligand; 1 µM).
CSc1nc(C)c(-c2ccnc(Nc3ccc(N4CCOCC4)cc3)c2)[nH]1 gave an inhibition of 17.1% (cell-free assay; inhibitor; 10 µM).
CCN(CC)c1ccc(C2=NNC(=O)CC2C)cc1[N+](=O)[O-] (stereo not shown) gave a remaining activity of 97% (enzyme activity; inhibitor; 10 µM).
With CS(=O)(=O)N1CCCC(NC(=O)[C@H](CCC2CCCCC2)NC(=O)c2ccc(CNc3ncnc4c3nnn4-c3ccccc3)cc2)C1 (stereo partly shown) the remaining binding was 100% (cell-free assay; competition with immobilised ligand; 0.1 µM).
The remaining signal of Nc1ncnc2occ(-c3ccc(NC(=O)Nc4cc(C(F)(F)F)ccc4F)cc3)c12 is reported as 0% (cell-free assay; 20 µM).
For COc1cc2nccc(Oc3ccc(NC(=O)Nc4ccc(F)cc4F)c(F)c3)c2cc1OC, the ΔTm was 5 to 10 °C (thermal stability; DSF; 10 µM).
For CC/C(=N\NC(=O)NCc1cccc(O)c1)c1ccc(O)c(C)c1O, the inhibition was 3.9% (enzyme activity; inhibitor; 0.1 µM).
The inhibition of Cc1ccc(Nc2nccc(N(C)c3ccc4c(C)n(C)nc4c3)n2)cc1S(N)(=O)=O is reported as 43% (enzyme activity; inhibitor; 10 µM).
Cc1cnc(NC2CCOCC2)nc1-n1cnc(C(=O)NC(CN)c2cc(F)cc(Cl)c2)c1 (stereo not shown) gave a remaining activity of 101% (enzyme activity; inhibitor; radiometric; 1 µM).
CNC(=O)c1cc(Oc2ccc(NC(=O)Nc3ccc(Cl)c(C(F)(F)F)c3)cc2)ccn1 has an inhibition of 96% (enzyme activity; inhibitor; 10 µM).
For O=C(Nc1cnn(-c2csc(C(=O)NC3COC3)c2)c1)Nc1ccccc1Cl, the remaining activity was 101% (enzyme activity; inhibitor; 5 µM).
CC(C)(C)c1nc(-c2cccc(NS(=O)(=O)c3c(F)cccc3F)c2F)c(-c2ccnc(N)n2)s1 gave a remaining activity of 133% (enzyme activity; inhibitor; radiometric; 1 µM).
With N#CC1(c2ccccn2)CCN(Cc2cc(C(=O)N3CCCC3)c(=O)n3ccccc23)CC1 the remaining binding was 86% (cell-free assay; competition with immobilised ligand; 1 µM).
Cn1c(=O)n(-c2ccc(C(C)(C)C#N)cc2)c2c3cc(-c4cnc5ccccc5c4)ccc3ncc21 gave a remaining activity of 110% (enzyme activity; inhibitor; 10 µM).
CCN(CC)CCNC(=O)c1c(C)[nH]c(/C=C2\C(=O)Nc3ccc(F)cc32)c1C has an inhibition of -12% (enzyme activity; inhibitor; 0.3 µM).
C[C@@H]1CCN(C(=O)CC#N)C[C@@H]1N(C)c1ncnc2[nH]ccc12 has a remaining signal of 95.8% (cell-free assay; 0.5 µM).
COc1cc(/C=C/C(=O)CC(=O)/C=C/c2ccc(O)c(OC)c2)ccc1O has an activity vs control of 104% (enzyme activity; inhibitor; 1 µM).
CCCOc1ccc(OC)c(F)c1C(=O)c1ccc(C(=O)N[C@@H]2CNC[C@H]2NC(=O)c2ccc3[nH]ncc3c2)cc1 gave a remaining activity of 69% (enzyme activity; inhibitor; 10 µM).
The remaining binding of O=C1NC(c2ccccn2)Sc2ccccc21 (stereo not shown) is reported as 100% (cell-free assay; competition with immobilised ligand; 1 µM).
For COc1cc2ncnc(Nc3ccc(Oc4ccccc4)cc3C)c2cc1OC, the inhibition was 2% (enzyme activity; inhibitor; 1 µM).
For N#CCCc1ccc2c(c1)-c1[nH]c3ccc([N+](=O)[O-])cc3c1CC(=O)N2, the remaining signal was 93.6% (cell-free assay; 0.5 µM).
For O=C(Nc1ccc(Oc2ccc(F)cc2)cc1)N1CCc2ncccc2[C@H]1c1ccc(F)cc1, the remaining binding was 100% (cell-free assay; competition with immobilised ligand; 1 µM).
CC(C)(O)[C@H]1CC[C@H](Nc2ccc3ncc(-c4cccc(C(F)(F)F)c4)n3n2)CC1 has a remaining activity of 93.9% (enzyme activity; inhibitor; 1 µM).
CCc1ccccc1C(=O)Nc1n[nH]c2c(C)c(F)c(C3C(C#N)=C(C)N(C)C(C)=C3C#N)cc12 has a remaining binding of 61% (cell-free assay; competition with immobilised ligand; 1 µM).
CC(C)(C)C(=O)c1sc(NC2CCCCC2)nc1N has a remaining activity of 106% (enzyme activity; inhibitor; 10 µM).
The remaining binding of O=C(NC[C@@H]1[C@H]2CN(C(=O)OCc3cc(C(F)(F)F)cc(C(F)(F)F)c3)C[C@@H]12)c1ccc2[nH]nnc2c1 is reported as 79% (cell-free assay; competition with immobilised ligand; 1 µM).
For COc1ccc(COc2ccc(Cc3cnc(N)nc3N)cc2OC)cc1, the remaining signal was 107% (cell-free assay; 0.5 µM).
The remaining binding of Cc1cc(-n2nc(Cc3cc(F)cc(C(F)(F)F)c3)nc2C)ccc1C(N)=O is reported as 100% (cell-free assay; competition with immobilised ligand; 1 µM).
With COc1cc(Nc2cnc(C#N)c(O[C@H](C)CN(C)C)n2)ncc1-c1cnn(C)c1 the remaining activity was 59% (enzyme activity; inhibitor; radiometric; 1 µM).
